Experiments:
Assay type in all cases: functional
BG-1 cell line [1] = test: Compound was evaluated for its effect on colony growth of human ovarian adenocarcinoma cell line BG-1 at 3.0 ug/mL
How it was run: (§1)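 Single-cell suspensions of BG-1 or BG-3 human ovarian carcinoma cells (derived from primary explants, now kept in continuous culture) were plated in soft agarose clonogenic culture. Cells were exposed continuously to phospholipid analogue over a three-log concentration range, with untreated cultures as controls. After 7 days at 37 °C/7.5% CO2, colonies were scored by inverted microscopy and automated image analysis.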

BG-3 [2] = test: Compound was evaluated for its effect on colony growth of human ovarian adenocarcinoma cell line BG-3 at 30.0 ug/mL; how it was run: as §1
BG-1 cell line [3] = test: Compound was evaluated for its effect on colony growth of human ovarian adenocarcinoma cell line BG-1 at 10.0 ug/mL; how it was run: as §1
BG-3 [4] = test: Compound was evaluated for its effect on colony growth of human ovarian adenocarcinoma cell line BG-3 at 0.0 ug/mL,; how it was run: as §1
BG-3 [5] = test: Compound was evaluated for its effect on colony growth of human ovarian adenocarcinoma cell line BG-3 at 10.0 ug/mL; how it was run: as §1
BG-3 [6] = test: Compound was evaluated for its effect on colony growth of human ovarian adenocarcinoma cell line BG-3 at 0.1 ug/mL; how it was run: as §1
BG-1 cell line [7] = test: Compound was evaluated for its effect on colony growth of human ovarian adenocarcinoma cell line BG-1 at 30.0 ug/mL; how it was run: as §1
BG-1 cell line [8] = test: Compound was evaluated for its effect on colony growth of human ovarian adenocarcinoma cell line BG-1 at 0.1 ug/mL; how it was run: as §1
BG-1 cell line [9] = test: Compound was evaluated for its effect on colony growth of human ovarian adenocarcinoma cell line BG-1 at 0.03 ug/mL; how it was run: as §1
BG-3 [10] = test: Compound was evaluated for its effect on colony growth of human ovarian adenocarcinoma cell line BG-3 at 0.03 ug/mL; how it was run: as §1
BG-1 cell line [11] = test: Compound was evaluated for its effect on colony growth of human ovarian adenocarcinoma cell line BG-1 at 1.0 ug/mL; how it was run: as §1
BG-3 [12] = test: Compound was evaluated for its effect on colony growth of human ovarian adenocarcinoma cell line BG-3 at 1.0 ug/mL; how it was run: as §1
BG-3 [13] = test: Compound was evaluated for its effect on colony growth of human ovarian adenocarcinoma cell line BG-3 at 3.0 ug/mL; how it was run: as §1
BG-3 [14] = test: Compound was evaluated for its effect on colony growth of human ovarian adenocarcinoma cell line BG-3 at 0.3 ug/mL; how it was run: as §1
BG-1 cell line [15] = test: Compound was evaluated for its effect on colony growth of human ovarian adenocarcinoma cell line BG-1 at 0.0 ug/mL; how it was run: as §1
BG-1 cell line [16] = test: Compound was evaluated for its effect on colony growth of human ovarian adenocarcinoma cell line BG-1 at 0.3 ug/mL; how it was run: as §1

`CCCCCCCCCCCCCCCCSCC(COP(=O)([O-])OCC[N+](C)(C)C)OCC` (stereo unspecified) showed a Control (BG-1 cell line [1]) of 2%, a Control (BG-3 [2]) of 2% and a Control (BG-1 cell line [3]) of 2%. It also gave a Control (BG-3 [4]) of 100%, a Control (BG-3 [5]) of 3% and a Control (BG-3 [6]) of 54%. For the same compound, the Control (BG-1 cell line [7]) was 2%, the Control (BG-1 cell line [8]) was 64% and the Control (BG-1 cell line [9]) was 65%. It also gave a Control (BG-3 [10]) of 56%, a Control (BG-1 cell line [11]) of 8% and a Control (BG-3 [12]) of 17%. The Control (BG-3 [13]) was 2%, the Control (BG-3 [14]) was 56% and the Control (BG-1 cell line [15]) was 100%. It also gave a Control (BG-1 cell line [16]) of 53%.

From ChEMBL document CHEMBL1123257, “Synthesis of sulfur analogues of alkyl lysophospholipid and neoplastic cell growth inhibitory properties” (1986)
